Our source for the EC50 and CC50 values is ChEMBL document CHEMBL3351523 (Bioorg Med Chem, 2014).

In one data set the test system is Reovirus sp. Put plainly: Antiviral activity against Reovirus type-1 infected in BHK21 cells assessed as inhibition of virus-induced cytopathogenicity after 3 to 4 days by MTT assay. The class given is functional, organism-based. Particulars: BHK-21.
A short description of data set [1]: Cytotoxicity against mock-infected african green monkey Vero 76 cells after 48 to 96 hrs by MTT assay. The class given is cell-based. Particulars: chlorocebus sabaeus, mock-infected Vero 76 cells.
The subject of a further data set is Yellow fever virus. The data set can be described thus: Antiviral activity against Yellow fever virus infected in BHK21 cells assessed as inhibition of virus-induced cytopathogenicity after 3 to 4 days by MTT assay. The class given is functional, organism-based. The following applies: BHK-21.
Data set [2] concerns Respiratory syncytial virus. Put plainly: Antiviral activity against Respiratory syncytial virus infected in african green monkey Vero 76 cells assessed as reduction in plaque number after 5 days by plaque reduction assay. The class given is functional, organism-based. The following applies: human respiratory syncytial virus, 120 h.
For data set [3], the system named is Bovine viral diarrhea virus 1. The data set can be described thus: Antiviral activity against Bovine viral diarrhea virus infected in MDBK cells assessed as inhibition of virus-induced cytopathogenicity after 3 to 4 days by MTT assay. The class given is functional, organism-based. The following applies: Bovine viral diarrhea virus isolates and strains.
For a further data set, the system named is Poliovirus 1. The data set can be described thus: Antiviral activity against Poliovirus type 1 Sabin strain infected in african green monkey Vero 76 cells assessed as reduction in plaque number after 2 days by plaque reduction assay. The class given is functional, organism-based. Particulars: Enterovirus C, 48 h.
The nature of data set [4]: Cytotoxicity against mock-infected BHK21 cells after 48 to 96 hrs by MTT assay. The class given is functional. The following applies: Mesocricetus auratus, BHK-21. In outline: (§1)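 Mock-infected MDBK (6 × 10^5 cells/mL; MEM-E, 10% horse serum, 1 mM pyruvate) or BHK (1 × 10^6 cells/mL; MEM-E, 10% FBS) cells were incubated at 37 °C, 5% CO2 with serial dilutions from 100 µM, 1:5. Viability by MTT after 48–96 h. CC50 from linear regression against untreated controls.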

The subject of another data set is Vaccinia virus. Put plainly: Antiviral activity against Vaccinia Virus infected in african green monkey Vero 76 cells assessed as reduction in plaque number after 3 days by plaque reduction assay. The class given is functional, organism-based. Particulars: Orthopoxvirus vaccinia, 72 h.
The nature of data set [5]: Cytotoxicity against mock-infected MDBK cells after 48 to 96 hrs by MTT assay. The class given is cell-based, Bos taurus. Particulars: cattle. The method, boiled down: as §1
Data set [6] has as its system Vesicular stomatitis virus. The data set can be described thus: Antiviral activity against Vesicular stomatitis virus infected in african green monkey Vero 76 cells assessed as reduction in plaque number after 2 days by plaque reduction assay. Particulars: 48 h. The class given is functional, organism-based.
The test system of another data set is Coxsackievirus B5. Put plainly: Antiviral activity against Coxsackievirus B5 infected in african green monkey Vero 76 cells assessed as reduction in plaque number after 3 days by plaque reduction assay. The class given is functional, organism-based. The following applies: Enterovirus B, 72 h.
Data set [7] in a line: Cytotoxicity against mock-infected human MT4 cells after 96 hrs by MTT assay. The class given is cell-based. In outline: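 Exponentially growing MT-4 cells were seeded at 1 × 10^5 cells/mL in RPMI-1640 with 10% FBS and held at 37 °C, 5% CO2 with serial compound dilutions. Viability was read by MTT after 96 h. CC50 from linear regression against untreated controls.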
The test system of the next data set is Human alphaherpesvirus 1. The data set can be described thus: Antiviral activity against HSV1 infected in african green monkey Vero 76 cells assessed as reduction in plaque number after 3 days by plaque reduction assay. The class given is functional, organism-based. Particulars: Human alphaherpesvirus 1, Vero, 72 h.
Data set [8] concerns Human immunodeficiency virus 1. The data set can be described thus: Antiviral activity against HIV1 infected in human MT4 cells assessed as inhibition of virus-induced cytopathogenicity after 4 days by MTT assay. The class given is functional, organism-based. The following applies: Human immunodeficiency virus 1, MT4, 96 h. The method, boiled down: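 MT-4 cells (1 × 10^4/well in RPMI) were infected acutely with HIV-1 IIIB, 100 CCID50 (m.o.i. 0.01), with serial dilutions from 100 µM, 1:5. After 4 days at 37 °C, protection from virus-induced cytopathogenicity was read by MTT. EC50 came from linear regression against untreated controls.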

`CCc1nc2ccccc2[nH]1`: the EC50 (in the data set on Reovirus sp.; in the data set on Yellow fever virus; in [2]; in data set [3]; in the data set with Poliovirus 1; in the data set on Vaccinia virus) was more than 100 µM in each case. Moreover, the concentration giving a half-maximal response (EC50) (in [6]; in the data set on Coxsackievirus B5; in the data set on Human alphaherpesvirus 1; in data set [8]) was more than 100 µM in each case. In addition, the CC50 in data set [1], in data set [4] and in [5] was more than 100 µM throughout. This compound also displayed a CC50 at 96 h in data set [7] of more than 100 µM.
In the case of `Clc1cc2nc(Cc3ccc(Br)cc3)[nH]c2cc1Cl`, the EC50 (in the data set on Reovirus sp.; in the data set with Yellow fever virus; in data set [2]; in [3]; with Poliovirus 1; with Vaccinia virus) was more than 100 µM throughout. Further, the EC50 (in [6]; in the data set on Coxsackievirus B5; in the data set with Human alphaherpesvirus 1; in data set [8]) was more than 100 µM throughout. Further, the cytotoxic concentration (CC50) in data set [1] turned out to be 73 µM; in data set [4], 10 µM; in [5], 10 µM. In addition, in data set [7], the 50% cytotoxic concentration (CC50) at 96 h was 68 µM.
With `CC(=O)Nc1ccc(Cc2nc3cc(Cl)c(Cl)cc3[nH]2)cc1`, the EC50 (with Reovirus sp.; in the data set on Yellow fever virus; in data set [2]; in [3]; with Poliovirus 1; in the data set with Vaccinia virus) was more than 100 µM throughout. The EC50 (in [6]; with Coxsackievirus B5; with Human alphaherpesvirus 1; in [8]) was more than 100 µM in each case. The CC50 in data set [1], in data set [4] and in data set [5] was more than 100 µM each time. Further, the cytotoxic concentration (CC50) at 96 h in data set [7] is more than 100 µM.
As to `Clc1ccc(Cc2nc3cc(Cl)c(Cl)cc3[nH]2)cc1`, the concentration giving a half-maximal response (EC50) (in the data set on Reovirus sp.; with Yellow fever virus; in data set [2]; in [3]; in the data set with Poliovirus 1; with Vaccinia virus) was more than 100 µM each time. Moreover, the EC50 (in [6]; with Coxsackievirus B5; in the data set with Human alphaherpesvirus 1; in data set [8]) was more than 100 µM throughout. Further, the CC50 in [1] is 71 µM; in [4] it was more than 100 µM; in data set [5] it was 9 µM. The CC50 at 96 h in data set [7] came out at 37 µM.
As to `COc1ccc(-c2nc3cc(Cl)ccc3n2[C@H]2CCCN3CCCC[C@H]23)cc1`, the EC50 with Reovirus sp. is more than 100 µM; with Yellow fever virus, more than 100 µM; in data set [2], more than 100 µM; in [3], 36 µM; in the data set on Poliovirus 1, more than 100 µM; in the data set on Vaccinia virus, more than 100 µM. The EC50 (in [6]; in the data set on Coxsackievirus B5; in the data set on Human alphaherpesvirus 1; in [8]) was more than 100 µM each time. For the same compound, the CC50 in data set [1], in [4] and in data set [5] was more than 100 µM each time. The same compound yielded a CC50 at 96 h in data set [7] of more than 100 µM.
On to `FC(F)(F)c1ccc2c(c1)nc(-c1ccccc1)n2C[C@@H]1CCCN2CCCC[C@H]12`, for which the EC50 (in the data set with Reovirus sp.; with Yellow fever virus; in data set [2]; in data set [3]; in the data set on Poliovirus 1; in the data set with Vaccinia virus) was more than 100 µM in each case. Further, the EC50 (in [6]; with Coxsackievirus B5; with Human alphaherpesvirus 1; in data set [8]) was more than 100 µM each time. Also, the figures for the CC50 in data set [1], in data set [4] and in data set [5] were 90 µM, 75 µM and 35 µM, respectively. For the same compound, the CC50 at 96 h in [7] was determined as 46 µM.
For the compound `COc1ccc(-c2nc3cc(C(F)(F)F)ccc3n2CCN(C)C)cc1`, the EC50 (in the data set with Reovirus sp.; in the data set with Yellow fever virus; in data set [2]; in data set [3]; with Poliovirus 1; in the data set with Vaccinia virus) was more than 100 µM throughout. For the same compound, the concentration for a half-maximal effect (EC50) (in data set [6]; with Coxsackievirus B5; in the data set on Human alphaherpesvirus 1; in data set [8]) was more than 100 µM each time. In addition, the cytotoxic concentration (CC50) in [1], in [4] and in data set [5] was more than 100 µM throughout. The compound further had a CC50 at 96 h in data set [7] of more than 100 µM.
As for `CCN(CC)CCCn1c(-c2ccc(OC)cc2)nc2cc(C(F)(F)F)ccc21`, the EC50 (in the data set with Reovirus sp.; with Yellow fever virus; in data set [2]; in [3]; with Poliovirus 1; in the data set on Vaccinia virus) was more than 100 µM each time. Also, the 50% effective concentration (EC50) (in data set [6]; in the data set with Coxsackievirus B5; in the data set on Human alphaherpesvirus 1; in data set [8]) was more than 100 µM throughout. Besides, the figures for the CC50 in [1], in data set [4] and in [5] were more than 100 µM, 76 µM and more than 100 µM, respectively. In data set [7], this compound showed a CC50 at 96 h of more than 100 µM.
In the case of `Fc1cccc(F)c1-c1nc2cc(C(F)(F)F)ccc2n1C[C@@H]1CCCN2CCCC[C@H]12`, the EC50 is more than 100 µM in the data set on Reovirus sp.; more than 100 µM in the data set on Yellow fever virus; more than 100 µM in data set [2]; more than 100 µM in data set [3]; 60 µM with Poliovirus 1; more than 100 µM in the data set with Vaccinia virus. The EC50 (in data set [6]; with Coxsackievirus B5; with Human alphaherpesvirus 1; in data set [8]) was more than 100 µM in each case. The CC50 was not below 100 µM in [1], 18 µM in data set [4] and 36 µM in [5]. In data set [7], this compound showed a CC50 at 96 h of 57 µM.
Turning to `CC(CC(=O)O)n1c(-c2ccccc2)nc2ccccc21` (configuration not stated), the EC50 (in the data set on Reovirus sp.; with Yellow fever virus; in [2]; in [3]; in the data set on Poliovirus 1; in the data set on Vaccinia virus) was more than 100 µM throughout. Besides, the EC50 (in [6]; in the data set on Coxsackievirus B5; with Human alphaherpesvirus 1; in [8]) was more than 100 µM each time. In addition, the CC50 in data set [1], in data set [4] and in data set [5] was more than 100 µM throughout. In data set [7], the cytotoxic concentration (CC50) at 96 h was more than 100 µM.
Take `COCCn1c(-c2ccc(OC)cc2)nc2cc(C(F)(F)F)ccc21`: the EC50 (with Reovirus sp.; in the data set with Yellow fever virus; in data set [2]; in data set [3]; in the data set with Poliovirus 1; in the data set with Vaccinia virus) was more than 100 µM throughout. Besides, the EC50 (in data set [6]; in the data set with Coxsackievirus B5; in the data set with Human alphaherpesvirus 1; in [8]) was more than 100 µM in each case. The CC50 in data set [1], in data set [4] and in [5] was more than 100 µM each time. The compound also displayed a CC50 at 96 h in [7] of 80 µM.
Turning to `CC(CC(=O)O)n1c(Cc2ccc(Cl)cc2)nc2ccccc21` (configuration not stated), the EC50 (with Reovirus sp.; in the data set with Yellow fever virus; in [2]; in data set [3]; in the data set on Poliovirus 1; in the data set with Vaccinia virus) was more than 100 µM each time. Also, the EC50 (in data set [6]; in the data set with Coxsackievirus B5; in the data set with Human alphaherpesvirus 1; in data set [8]) was more than 100 µM in each case. Also, the CC50 in [1], in data set [4] and in data set [5] was more than 100 µM each time. The compound further displayed a CC50 at 96 h in data set [7] of more than 100 µM.
Turning to `CCOCc1nc2ccccc2[nH]1`, the EC50 (in the data set with Reovirus sp.; in the data set on Yellow fever virus; in data set [2]; in data set [3]; in the data set with Poliovirus 1; in the data set on Vaccinia virus) was more than 100 µM each time. Also, the EC50 (in data set [6]; in the data set with Coxsackievirus B5; in the data set with Human alphaherpesvirus 1; in [8]) was more than 100 µM in each case. Further, the cytotoxic concentration (CC50) in data set [1], in data set [4] and in data set [5] was more than 100 µM each time. Moreover, the half-maximal cytotoxic concentration (CC50) at 96 h in data set [7] was more than 100 µM.
